In ChEMBL document CHEMBL3860103, “Antibacterial and Antibiofilm Activity of Cationic Small Molecules with Spatial Positioning of Hydrophobicity: An in Vitro and in Vivo Evaluation” (J Med Chem, 2016):
Calls of active or inactive are those of the source. The rule behind the calls is not given here.

Legend:
[1] = system: Staphylococcus aureus; assay: Induction of biofilm disruption in Staphylococcus aureus after 24 hrs by confocal laser-scanning microscopy; type: functional
How it was run: (§1)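 Biofilms grown on glass coverslips from ~10^5 CFU/mL: S. aureus in nutrient medium + 1% glucose + 1% NaCl, 24 h; E. coli in M9 + 0.5% glycerol + 0.02% casamino acid, 72 h; stationary, 37 °C. After PBS wash, treated 24 h at 37 °C with 32 µg/mL in the same medium; media-only control. Stained with SYTO 9 (5 µM), imaged by confocal microscopy.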

[2] = system: Escherichia coli; assay: Induction of biofilm disruption in Escherichia coli after 24 hrs by confocal laser-scanning microscopy; type: functional; how it was run: as §1
[3] = system: Staphylococcus aureus; assay: Antibacterial activity against Staphylococcus aureus incubated for 24 hrs; type: functional
How it was run: (§2)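 Broth microdilution: 6 h cultures diluted to ~10^5 CFU/mL in medium; compounds 2-fold serially diluted in water, mixed 1:3 with bacterial suspension. Incubated 24 h, 37 °C; OD600 read. MIC = concentration with OD similar to medium-only control. Triplicate wells, experiments repeated at least twice.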

[4] = system: Escherichia coli; assay: Antibacterial activity against Escherichia coli incubated for 24 hrs; type: functional; how it was run: as §2
[5] = system: Staphylococcus aureus; assay: Antibacterial activity against methicillin-resistant Staphylococcus aureus incubated for 24 hrs; type: functional
How it was run: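 MRSA (ATCC 33591) from a 6 h culture (~10^9 CFU/mL), diluted to ~10^5 CFU/mL in medium. Compounds in water, 2-fold serial dilutions, combined with the bacteria at 1:3 by volume and incubated 24 h at 37 °C. OD600 read. MIC is the lowest concentration whose OD matches the media-only control. Triplicate wells; experiments repeated at least twice.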

[6] = Induction of hemolysis in human RBC incubated for 1 hr; type: cell-based, Erythrocyte; details: red blood cells
How it was run: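 Washed human RBCs from heparinized blood, 5 vol% in PBS, mixed 3:1 with serially diluted compounds; 1 h at 37 °C. Centrifuged; supernatant A540 read. Hemolysis % = (A−A0)/(Atotal−A0)×100, with water as 0% and 0.1 vol% Triton X-100 as full lysis.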

[7] = Selectivity index, ratio of HC50 for induction of hemolysis in human RBC to MIC for Staphylococcus aureus
[8] = Selectivity index, ratio of HC50 for induction of hemolysis in human RBC to MIC for Escherichia coli
[9] = system: Staphylococcus aureus; assay: Induction of membrane depolarization in Staphylococcus aureus at 32 ug/ml after 0 to 20 mins by […] dye based assay; type: functional
How it was run: (§3)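 Membrane-potential dye DiSC3(5) taken up by S. aureus or E. coli; depolarization followed as rise in dye fluorescence after adding compounds at 32 µg/mL.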

[10] = system: Escherichia coli; assay: Induction of membrane depolarization in Escherichia coli at 32 ug/ml after 0 to 20 mins by […] dye based assay; type: functional; how it was run: as §3
[11] = system: Staphylococcus aureus; assay: Induction of membrane permeabilization in Staphylococcus aureus at 32 ug/ml after 0 to 20 mins by propidium iodide dye based assay; type: functional
How it was run: (§4)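 Membrane permeabilization of S. aureus or E. coli followed as increase in propidium iodide fluorescence after adding compounds at 32 µg/mL.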

[12] = system: Escherichia coli; assay: Induction of membrane permeabilization in Escherichia coli at 32 ug/ml after 0 to 20 mins by propidium iodide dye based assay; type: functional; how it was run: as §4
[13] = system: Staphylococcus aureus; assay: (§5) Antibacterial activity against Staphylococcus aureus infected in BALB/c mouse model of superficial skin infection and biofilm formation assessed as reduction in bacterial load in skin at 40 mg/kg applied topically once daily for 4 days and measured 18 hrs after last dose; type: functional
How it was run: (§6)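 Female BALB/c mice (6–8 weeks, 18–22 g) made neutropenic with cyclophosphamide i.p. (150 mg/kg, then 100 mg/kg 3 days later), anesthetized, backs shaved, wounded and infected with MRSA ATCC 33591. After 24 h biofilm formation, 40 mg/kg applied topically to wound once daily for 4 days (n = 5/group; untreated control). Skin collected 18 h after last dose for CFU/g; portions formalin-fixed for SEM.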

[14] = system: Staphylococcus aureus; assay: as §5, with “dose by FEI field emission scanning electron microscopy relative to un-treated control” for “dose”; type: functional, organism-based; how it was run: as §6

Compound	MIC [3] [µg/mL]	MIC [4] [µg/mL]	MIC [5] [µg/mL]	HC50 at 1 h [6] [µg/mL]	other results
N,N,N-trimethylhexadecan-1-aminium bromide					MBEC [1]: Active; MBEC [2]: Active
CCCCCCCCNC(=O)C[N+](C)(C)CCCCCC[N+](C)(C)CC(=O)NCCCCCCCC.[Br-].[Br-]	2	6	4	300	Selectivity Index [7]: 150; Selectivity Index [8]: 50; Activity [9]: Active; Activity [10]: Active; Activity [11]: Active; Activity [12]: Active
CCCCCCCCNC(=O)C[N+](C)(C)CCCCCCCCCCCC[N+](C)(C)CC(=O)NCCCCCCCC.[Br-].[Br-]	1	2	1	65	
CC(=O)O[C@H]1C[C@@]2(C)[C@@H](C[C@@H](O)[C@H]3[C@@]4(C)CC[C@@H](O)[C@@H](C)[C@@H]4CC[C@@]32C)/C1=C(\CCC=C(C)C)C(=O)O [FUSIDIC ACID]					Activity [13]: 2.2 log10CFU/g; Activity [14]: Active
CCCCCCCCNC(=O)C[N+](C)(C)CCCCCCCCCC[N+](C)(C)CC(=O)NCCCCCCCC.[Br-].[Br-]	1	1	2	100	
CCCCCCCCNC(=O)C[N+](C)(C)CCCC[N+](C)(C)CC(=O)NCCCCCCCC.[Br-].[Br-]	2	8	3.9	310	
CCCCCCNC(=O)C[N+](C)(C)CCCCCC[N+](C)(C)CC(=O)NCCCCCC.[Br-].[Br-]	62.5	125	125	> 1000	
CCCCCCNC(=O)C[N+](C)(C)CCCCCCCC[N+](C)(C)CC(=O)NCCCCCC.[Br-].[Br-]	16	31	31	> 1000	
CCCCCCNC(=O)C[N+](C)(C)CCCC[N+](C)(C)CC(=O)NCCCCCC.[Br-].[Br-]	62.5	125	125	> 1000	
CCCCCCCCCCCCCC[N+](C)(C)Cc1ccccc1					MBEC [1]: Active; MBEC [2]: Active
